Measurements published in publication PMC4761526 (Journal of pharmaceutical sciences, 2016).
“And” between values parts separate entries of the source, which are not always exact repeats. Identical values can stand only once.

Tests used:
MRP2 = MRP2 (Homo sapiens, UniProt Q92887); experiment: CDF directional; type: cell-based
[1] = test system: genistein conjugative metabolism; experiment: Genistein conjugative metabolism; type: in vitro ADME, human
Caco-2 [2] = experiment: Lucifer yellow permeability in Caco-2; type: in vitro ADME, human; conditions: control vs in the presence of 50 μM glyceollin
MRP2 and/or MRP3 = experiment: Net CDF uptake into Caco-2 grown on 24-well plates after CDFA exposure; type: cell-based, human; conditions: 100 μM compound, 30 min with 5 μM CDFA, cells on plastic
[3] = test system: esterase-mediated conversion of CDFA to CDF; experiment: CDFA hydrolysis to CDF by Caco-2 cells; type: cell-based, human; conditions: 100 μM compound
How it was run: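 Caco-2 cells from ATCC, used at passages 35–55, grown in DMEM with 10% FBS, 1% non-essential amino acids, 1 mM sodium pyruvate and 2 mM L-glutamine at 37°C in 5% CO2. CDFA was taken from a 5 mM stock in 1:1 DMSO:ethanol. CDF formation was expressed as specific activity per mg protein under initial-rate conditions, N = 3 per condition.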

Caco-2 [4] = experiment: Genistein conjugate metabolite excretion from Caco-2; type: in vitro ADME, human

Chain of MRP2 (Q92887 whole entry): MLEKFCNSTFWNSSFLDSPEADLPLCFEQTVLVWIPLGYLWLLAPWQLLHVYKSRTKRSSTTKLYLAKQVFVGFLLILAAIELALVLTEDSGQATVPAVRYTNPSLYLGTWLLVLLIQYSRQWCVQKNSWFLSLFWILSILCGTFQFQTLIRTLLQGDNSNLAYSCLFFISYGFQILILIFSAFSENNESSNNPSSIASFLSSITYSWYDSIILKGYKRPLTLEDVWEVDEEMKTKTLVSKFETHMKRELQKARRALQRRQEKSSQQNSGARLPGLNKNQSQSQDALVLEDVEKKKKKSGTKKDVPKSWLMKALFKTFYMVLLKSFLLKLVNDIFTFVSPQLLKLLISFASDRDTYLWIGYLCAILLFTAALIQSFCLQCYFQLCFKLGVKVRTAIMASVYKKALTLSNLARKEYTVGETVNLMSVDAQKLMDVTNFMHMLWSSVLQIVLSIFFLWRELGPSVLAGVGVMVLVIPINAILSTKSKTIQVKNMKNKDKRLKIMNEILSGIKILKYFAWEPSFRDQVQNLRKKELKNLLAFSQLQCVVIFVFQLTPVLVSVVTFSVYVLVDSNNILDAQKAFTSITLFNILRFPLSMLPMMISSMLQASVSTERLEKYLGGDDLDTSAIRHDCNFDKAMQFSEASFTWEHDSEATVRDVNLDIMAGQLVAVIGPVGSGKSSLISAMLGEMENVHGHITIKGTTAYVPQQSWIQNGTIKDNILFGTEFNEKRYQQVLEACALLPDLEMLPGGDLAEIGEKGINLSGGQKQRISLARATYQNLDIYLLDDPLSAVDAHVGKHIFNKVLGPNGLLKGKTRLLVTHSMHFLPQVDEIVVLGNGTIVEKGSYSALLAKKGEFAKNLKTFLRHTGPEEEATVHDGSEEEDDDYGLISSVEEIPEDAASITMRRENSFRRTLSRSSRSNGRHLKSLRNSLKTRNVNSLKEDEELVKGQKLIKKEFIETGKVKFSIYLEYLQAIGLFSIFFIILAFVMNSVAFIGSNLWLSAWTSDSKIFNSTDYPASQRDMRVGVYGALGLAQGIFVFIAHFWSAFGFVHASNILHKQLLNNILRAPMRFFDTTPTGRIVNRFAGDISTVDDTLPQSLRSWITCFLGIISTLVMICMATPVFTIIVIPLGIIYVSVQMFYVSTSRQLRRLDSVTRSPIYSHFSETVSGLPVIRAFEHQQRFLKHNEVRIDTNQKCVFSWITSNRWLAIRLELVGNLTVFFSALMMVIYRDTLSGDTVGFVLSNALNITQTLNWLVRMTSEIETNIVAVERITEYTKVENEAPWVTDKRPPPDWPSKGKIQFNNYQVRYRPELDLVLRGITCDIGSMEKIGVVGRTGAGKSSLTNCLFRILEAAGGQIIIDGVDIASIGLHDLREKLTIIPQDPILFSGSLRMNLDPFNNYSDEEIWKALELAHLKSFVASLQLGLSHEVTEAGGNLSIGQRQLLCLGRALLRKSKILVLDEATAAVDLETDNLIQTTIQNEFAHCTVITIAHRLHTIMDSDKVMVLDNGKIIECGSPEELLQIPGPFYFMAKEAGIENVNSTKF

5 (and 6)-Carboxy-2′,7′-dichloroflourescein [CDF]
CDF permeability, BA direction vs. AB direction (MRP2; control conditions, no inhibitor): 3.7 ± 0.36 fold

O=c1c(-c2ccc(O)cc2)coc2cc(O)cc(O)c12 [genistein]
fraction of genistein metabolized to conjugates (Fm), average ([1]; control vs 30 μM glyceollin, average of two experiments): 47% ± 10.5% and 47%

Lucifer yellow
lucifer yellow permeability (Caco-2 [2]): 0.13 ± 0.035 × 10^-5 cm/s

CN(C)C(=O)CCSC(SCCC(=O)O)c1cccc(/C=C/c2ccc3ccc(Cl)cc3n2)c1 (stereo not drawn) [MK-571]
CDF AB directional transport (MRP2; 100 μM compound vs control): statistically significant increase | CDF BA directional transport (MRP2; 100 μM compound vs control): statistically significant reduction | CDF cell concentration at the conclusion of the 2-hour incubation (MRP2; 100 μM compound, both transport directions): reduced | IC50 for reduction of CDF BA/AB permeability ratio (MRP2; 10, 30 or 100 μM compound): 22 µM | CDF uptake (MRP2 and/or MRP3): significant reduction | rate of esterase-mediated conversion of CDFA to CDF [3]: did not alter | CDFA hydrolysis specific activity (initial rate) ([3]; 5 μM CDFA, control 6.0): 8.5 nM/min/mg protein

glyceollin
apical metabolite excretion rate (Caco-2 [4]): 6.5 ± 0.61 × 10^-5 nmoles/sec | intracellular genistein conjugates ([1]; Caco-2): 9 ± 2.7 pmoles/filter
